Experimental data pooled from the literature.
Protocols differ between the studies behind these lines.

CC(C)(C)c1ccc(O)c(CN(Cc2cc(C(C)(C)C)ccc2O)C2CCC(NC(N)=O)CC2)c1 (stereo not shown)  clearance (male C57BL/6 mouse, plasma; intraperitoneal, 10 mg/kg, single dose): 17 mL/min/kg
Cc1c(Br)cc(NC(=O)CS(=O)(=O)O)cc1Br  clearance (CD-1 mouse, blood; intravenous, 2 mg/kg): 21.8 mL/min/kg
CCc1cc(OC)c2nccc(N3CCc4c(cc(Cn5ccnc5)cc4-c4cn(C)nc4C(F)(F)F)C3=O)c2c1  clearance (male CD-1 mouse, plasma; intravenous, 3 mg/kg): 16 mL/min/kg
CC[C@H](C)[C@@H]1NC(=O)[C@@](C)(NC(=O)[C@H](CCCNC(=N)N)NC(=O)[C@H](CC(C)C)NC(=O)[C@@H](NC(=O)[C@H](CCC(N)=O)NC(=O)[C@H](CC(C)C)NC(C)=O)[C@@H](C)O)CCCC=CCCC[C@@](C)(C(=O)N[C@@H](CC(C)C)C(=O)N[C@@H](Cc2ccc3ccccc3c2)C(N)=O)NC(=O)[C@H](CCCNC(=N)N)NC(=O)[C@H](CCC(N)=O)NC1=O  clearance (male BALB/c mouse, plasma; intravenous, 5 mg/kg): 0.662 mL/min/kg
CC(C)c1cnn2c(NCc3ccccc3)cc(NC[C@H]3CCNC[C@@H]3O)nc12  clearance (male CD-1 mouse, plasma; intravenous, 10 mg/kg): 78 mL/min/kg
CNCCN(C)c1cc(C#N)cc(CCc2cc(C)cc(N)n2)c1  clearance (male BALB/c mouse, plasma; intravenous, 2 mg/kg): 184 mL/min/kg
COc1ccc2cc(CCC[18F])ccc2c1  clearance (male BALB/c mouse, plasma; intravenous): 0.25 mL/min
OC[C@H]1O[C@@H](c2ccc(Cl)c(Cc3ccc(O[C@H]4CCOC4)cc3)c2)[C@H](O)[C@@H](O)[C@@H]1O  clearance (CD-1 mouse, plasma; intravenous, 5 mg/kg): 51.6 mL/min/kg
C=C(C[C@H](N)C(=O)O)C(=O)NCc1ccc(F)cc1  clearance (male CD-1 mouse, plasma; intravenous, 2.5 mg/kg): 29.4 mL/min/kg
CCc1cc(C(=O)NC)c2nccc(N3CCc4c(cc(Cn5ccnc5)cc4-c4cn(C)nc4C(F)(F)F)C3=O)c2c1  clearance (male CD-1 mouse, plasma; intravenous, 3 mg/kg): 12 mL/min/kg
CN(C)c1ccc(-c2cc(=O)c3ccc(O)c(O)c3o2)cc1  clearance (mouse, plasma; intravenous, 1 mg/kg): 168 mL/min/kg
CCNc1nc2c(c(N3CC(=O)Nc4cc(OC)ccc43)n1)CCC2  clearance (female C57BL/6 mouse, plasma; intravenous, 4 mg/kg, single dose): 108 mL/min/kg
Cc1ccc2cncc(N3CCc4c(cc(Cn5ccnc5)cc4-c4cn(C)nc4C(F)(F)F)C3=O)c2c1  clearance (male CD-1 mouse, plasma; intravenous, 3 mg/kg): 16 mL/min/kg
COc1nc(-c2cc(C)c(N[C@@H](C)c3c(F)cc(F)cc3F)nn2)ccc1-n1cnc(C)c1  clearance (male CD-1 mouse, plasma; intravenous, 1 mg/kg, single dose): 6.33 mL/min/kg
COc1cc(C(=O)N2CCC(N3CCN(C)CC3)CC2)ccc1Nc1ncc2c(n1)N(C)c1ccccc1C(=O)N2C  clearance (mouse, plasma; intravenous, 1 mg/kg): 5.6 mL/min/kg
O=C(Nc1ccc(Cl)c(Cl)c1)c1ccc(N2CCNCC2)c([N+](=O)[O-])c1  clearance (male mouse, plasma; oral, 10 mg/kg): 53.5 mL/min/kg
Cc1noc(C)c1-c1ccc2nc(N3CCN(CCN(C)C)CC3)nc(N3CCOC[C@@H]3c3ccccc3)c2c1  clearance (CD-1 mouse, plasma; intravenous, 2 mg/kg): 62.3 mL/min/kg
CC(C)N1Cc2cc(C(F)(F)F)ncc2C2=CN=C(NCc3c(F)ccc4c3CCO4)N3C=NC(C1=O)C23 (stereo not shown)  clearance (male CD-1 mouse, plasma; intravenous, 2 mg/kg): 1.71 mL/min/kg
Cc1c(Br)cc(NC(=O)C(c2ccccc2)S(=O)(=O)O)cc1Br (stereo not shown)  clearance (CD-1 mouse, blood; intravenous, 2 mg/kg): 34.9 mL/min/kg
